Most compounds without a hit are left out; they make up all but 8.7% or so of the library.
E coli WT exp: growth inhibitors of E. coli BW25113 wild type; OD600 absorbance; growth inhibition, % at 100 µM; 98,000 tested, 0.15% active; AID 710;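 active = growth inhibition above about 50% at one test dose, limit read from the data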;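 also: growth measured after 20 h incubation at 37 °C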
Pyk2 oligo antag: Pyk2 (human) oligomerization antagonism. z-score (the deposit names both 25 µM and 10 µM). AID 1347419. 99,000 tested, 0.83% active. Q293 cells, Pyk2 FERM NanoBiT luminescence; hits give low values;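 active = Z-score of -3 or lower, scaled per plate to the spread of control and sample wells; inactive = z-score above -3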;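 also: negative z-score means lost luminescence so less FERM oligomerization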
Cav32 inh: inhibitors of human Cav3.2 T-type calcium channel; O95180; Cav3.2-expressing cells, Fluo-4 calcium fluorescence FDSS; hits give low values; B-score at 10 µM; 100,000 tested, 4% active; AID 449739;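 active = single-dose well whose peak fluorescence ratio is a statistical outlier from its plate by either plate-standardised score or position-corrected B-score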
tolC growth inh: blocks growth of E. coli BW25113 tolC mutant; OD615; growth inhibition, % at 10 µM (by protocol); 65,000 tested, 2.2% active;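 active = growth inhibition at or above a cutoff equal to the mean over every tested compound plus 3 SD, cut at about 60% in these data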;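 also: growth measured after 20 h incubation at 37 °C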
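Test system: E. coli BW25113 ΔtolC::kan bacteria; incubation: 37 °C, 20 h exposure; medium: LB broth supplemented with 50 µg/mL kanamycin; read-out basis: percent growth inhibition; signal: A615 absorbance measurement; compound: 10 µM final, single dose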
PostGolgi ctrl: growth of the yeast control strain, post-Golgi counter-screen. inhibition, % at 10 µM. efflux-deficient yeast background strain, growth absorbance A615, 16 h. 98,000 tested, 5% active
PostGolgi yeast: growth inhibition of a yeast mutant, post-Golgi transport screen. post-Golgi transport phenotypic cell assay. inhibition, % at 10 µM. 98,000 tested, 0.9% active. AID 739;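 also: yeast cells grown in 1536-well plates; yeast grown about 18 h at 30C before absorbance read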
An asterisk follows results filed as active; . = no result given. Rule as the data show it, unless noted: active = inhibition above about 30%; inactive = the rest.

SMILES	E coli WT exp	Pyk2 oligo antag	Cav32 inh	tolC growth inh	PostGolgi ctrl	PostGolgi yeast
COc1cccc(-n2c(SCC(=O)N3c4ccccc4CC3C)nnc2-c2ccco2)c1 (configuration not stated)	-3	-0.06	-3.7*	.	14	-6
Cc1cc(Nc2ccccc2)n(-c2ccccc2)n1	4	-0.75	-8.4*	12	25	-8
COc1cccc(C(=O)CSc2nnnn2C2CCCCC2)c1	-5	0.1	-3.1	.	25	-11
COC(=O)c1nn(-c2ccccc2)c(Cl)c1/C=N/OCc1ccc(Cl)cc1Cl	-17	0.59	-3.8	.	0	-7
CCc1noc(C)c1C(=O)Nc1nc(-c2ccc(Cl)cc2Cl)c(C)s1	-3	1.5	0.022	.	-4	-9
Cc1occc1C(=O)n1nnc2ccccc21	-3	.	0.19	-6	32*	7
CCOC(=O)c1c(NC(=O)CSc2nnc(-c3ccncc3)n2Cc2ccco2)sc(C)c1C	-13	-2.8	-1.1	.	15	-9
CCOCCCNC(=O)C1CCN(C(=O)N(C)C)CC1	1	-1	0.068	-22	-3	43*
COc1cccc2c1nc(C)c1cc(C)oc12	4	-0.11	0.059	10	31*	11
O=[N+]([O-])c1ccccc1NCCNS(=O)(=O)c1ccc(Cl)cc1	.	-0.62	.	.	.	.
O=C(OCC(=O)N1CCN(C(=O)c2ccco2)CC1)c1cn(-c2ccccc2)nc1-c1ccccc1	-5	-0.78	-2.5	10	101*	48*
N#C/C(=C/c1ccc(N2CCCCC2)o1)c1cccc(F)c1	-9	-0.28	-5.6*	.	11	-2
COc1ccc(CC(=O)NC(C)c2nnc(SCCOc3ccc(OC)cc3)n2C)cc1 (configuration not stated)	-1	0.85	1.2	.	9	-1
O=C(C1CCCN(S(=O)(=O)c2cccc3cccnc23)C1)N1CCN(c2ccc(F)cc2)CC1 (configuration not stated)	-10	.	2.1	4	2	10
O=c1[nH]ncc(N/N=C/c2ccccc2)c1Cl	6	0.36	0.71	.	2	-12
CCOC(=O)c1cnc(SCC(=O)Nc2nc(C)c(C)s2)nc1N	16	-0.89	-1.1	33	19	-5
COc1ccc(S(=O)(=O)N2CCN(C(=O)NC3CCCCC3)CC2)cc1OC	-6	1.3	0.93	2	5	0
CC(=O)Nc1nnc(SCC(=O)NCC2CCCO2)s1 (configuration not stated)	.	0.11	0.79	-18	.	.
COc1ccc(S(=O)(=O)NCC2CCC(C(=O)N3CCC4(CC3)OCCO4)CC2)cc1 (configuration not stated)	.	-0.72	0.3	-14	.	.
COc1ccc(C(=O)CSc2nnc(-c3ccc(S(=O)(=O)N4CCOCC4)cc3)o2)cc1	-20	0.26	0.16	-3	-1	-11
Cc1cc(-c2nsc(=O)o2)c(S(C)(=O)=O)s1	8	0.33	.	-17	5	-2
Cc1cccc(S(=O)(=O)C(C#N)c2nc3ccccc3nc2N2CC(C)OC(C)C2)c1 (configuration not stated)	-4	-0.42	-2.5	62*	11	1
Cc1cccc(NC(=O)C2(c3ccc([N+](=O)[O-])cc3)CCCC2)c1	-13	-1	-5.5*	.	8	-8
CCCCCCC1CCC(C(=O)NC(CCSC)C(=O)NC(C(=O)OC)C(C)C)CC1 (configuration not stated)	-2	0.37	-6.8*	.	-5	15
COc1cccc(CSc2nnc(C(F)(F)F)n2Cc2ccc(F)cc2)c1	-5	-0.44	-3.4	.	19	22
SMILES	E coli WT exp	Pyk2 oligo antag	Cav32 inh	tolC growth inh	PostGolgi ctrl	PostGolgi yeast
O=C(Nc1nnc(-c2ccccc2Cl)o1)c1ccc(S(=O)(=O)N2CCCCCC2)cc1	-3	.	-7.1*	100*	8	8
O=C(Nc1ccc(-c2nc3ccccc3o2)cc1)c1ccc(N2C(=O)C3C4C=CC(C4)C3C2=O)cc1 (configuration not stated)	-11	-0.31	0.8	.	9	-12
CCn1c2ccccc2c2nnc(SCc3cc(=O)n4ccsc4n3)nc21	.	.	.	7	.	.
COc1ccc(-c2ccc(SCC(=O)N3c4ccccc4CC3C)nn2)cc1OC (configuration not stated)	2	-3.2*	0.061	.	9	-9
COc1cccc(NC(=O)c2ccccc2-c2nc(-c3cccc(C)c3)no2)c1	-25	-2.1	-4.1	38	34*	-3
COc1ccc(-c2nnn(CC(=O)N(Cc3ccccc3Cl)C(C(=O)NCC3CCCO3)c3ccco3)n2)cc1 (configuration not stated)	-7	-1.1	0.086	.	-3	-6
c1ccc(-c2nnc3sc(-c4csc5c4CCCC5)nn23)cc1	2	-0.75	-1.1	22	75*	13
CCOC(=O)Cc1csc(SCC(=O)Nc2cccc(C#N)c2)n1	7	1.6	0.025	-2	21	16
CCOC(=O)C1=NNC2C(=O)N(C3CCCCC3)C(=O)C12 (configuration not stated)	-3	0	0.83	.	2	-1
CC(=O)Nc1cc(C(=O)OCC(=O)c2ccc(Cl)cc2Cl)ccc1C	-1	0.58	0.44	.	-9	-5
COc1cccc2sc(Nc3nnc(-c4cccs4)o3)nc12	-2	-0.11	-5.6*	-20	-4	-3
CC(C)(C)C(=O)[C@H]1[C@H](c2ccccc2)[C@@]2(N=C(c3ccccc3)OC2=O)C2c3ccccc3C=NN21 (some centres not stated)	5	0.1	-2.4	.	37*	-10
O=C(Nc1ccc2c(c1)OCO2)Nc1ccc(Cl)cc1Cl	-8	-0.53	0.023	.	5	-6
CCN(CC)C(=O)CN1C(=O)C2(OCC(C)(c3ccccc3)CO2)c2ccccc21 (configuration not stated)	-10	0.57	-0.59	38	31*	12
COc1ccccc1N1CCN(C(=O)c2cc(C3CC3)on2)CC1	-4	.	-0.43	2	3	9
CCSc1nnc(NC(=O)CSc2nc3c(c(=O)n2CC)SC(C)C3)s1 (configuration not stated)	-4	-2.6	.	-7	-6	-1
CCOc1ccc(NC(=O)CSc2nnc(Cc3cccn3C)n2-c2ccc(F)cc2)cc1	-2	.	-7.4*	13	4	4
Cc1cccc2sc(NC(=O)C3c4ccccc4Oc4ccccc43)nc12	-14	-2	-3.3*	.	58*	53*
Cn1cnc2c1c(=O)n(Cc1ccccc1)c(=O)n2C	5	.	0.11	-10	-7	-7
CCN(CC)c1ccc(C(=O)Nc2cccc(F)c2)cc1	-4	-1	-4.3	62*	10	-3
COc1ccccc1NC(=O)N1CCc2[nH]c3ccc(F)cc3c2C1	-11	-0.51	-4.2*	15	5	1
Cc1ccc(C(=O)CN2/C(=C(\O)c3ccccc3)C(=O)c3ccccc3S2(=O)=O)c(C)c1	15	-1.5	-5.9*	.	21	-7
Cc1ccccc1C(=O)NC1CCN(C(=O)N(c2ccccc2)c2ccccc2)CC1	-2	-0.31	-0.37	.	10	11
O=C(CN1C(=O)C2(OCCO2)c2ccccc21)c1ccc(Br)cc1	-8	-0.31	-5.5*	-12	8	-4
CC(C)C(=O)Nc1ccc(NC(=S)NC(=O)c2ccc([N+](=O)[O-])cc2)cc1	1	0.02	-0.44	.	-5	4
Cc1ccc(S(=O)(=O)N/N=C/c2c(C)nn(-c3ccccc3)c2C)cc1	-4	-0.98	-2.5	.	10	0
CCCc1cc(C(=O)N2CCN(c3ccccc3C)CC2)cs1	-1	-1.2	-2.2	100*	38*	-10
CC1(C)NC(=O)N(CCCOc2ccc(Br)cc2Cl)C1=O	7	-0.38	-1.1	9	6	-3
O=C(Nc1nccs1)c1nc(-c2ccccc2)n(-c2ccccc2)n1	-6	-1.8	0.019	-4	30	-7

Screening data (PubChem BioAssay)
